From ChEMBL document CHEMBL4680078, “Inhibitors of the Cysteine Synthase CysM with Antibacterial Potency against Dormant Mycobacterium tuberculosis” (J Med Chem, 2016)
The source made the active and inactive calls. No cut-off for these calls is given here.

Legend:
[1] = Binding affinity to Mycobacterium tuberculosis CysM expressed in Escherichia coli strain BL21 (DE3) incubated for 5 mins by PLP fluorescence-based screening assay
Summary of the method: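 Binding measured by the rise in fluorescence emission of the enzyme-bound PLP cofactor on ligand binding, using recombinant CysM at 2 µM. Kd obtained by fitting the ligand concentration dependence to a 1:1 binding-site model. Affinities approaching sub-µM are limited by protein concentration.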

[2] = tested on: Mycobacterium tuberculosis; test: Inhibition of Mycobacterium tuberculosis CysM expressed in Escherichia coli strain BL21 (DE3) assessed as apparent first-order rate constant for the formation of the alpha-aminoacrylate intermediate at 100 uM incubated for 5 mins in presence of OPS by spectrophotometry
Summary of the method: (§1)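 Orthogonal activity assay with recombinant CysM, following formation of the α-aminoacrylate intermediate in the first half-reaction with OPS. Apparent first-order rate constants (kobs) determined. Only residual activities below 20% are reliably quantified; >20% remaining activity is reported as a limit.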

[3] = tested on: Mycobacterium tuberculosis; test: Antimycobacterial activity against Mycobacterium tuberculosis H37Rv assessed as inhibition of microbial growth incubated for 5 days by alamar blue assay; type: functional; details: 120 h, time 5 day
[4] = tested on: Mycobacterium tuberculosis; test: Inhibition of Mycobacterium tuberculosis CysM expressed in Escherichia coli strain BL21 (DE3) assessed as reduction in amino-acrylate intermediate formation by measuring residual enzyme activity at 100 uM incubated for 5 mins in presence of OPS by spectrophotometry; summary of the method: as §1
[5] = tested on: Mycobacterium tuberculosis; test: Antimycobacterial activity against Mycobacterium tuberculosis H37Rv grown under nutrient starvation condition assessed as reduction in nonreplicating cells count incubated for 7 days at 10 ug/ml; type: functional; details: for Activity: dose 10.0 µg/ml, time 7.0 day; for log(activity): dose 10 µg/ml, time 7 day
[6] = Binding affinity to Mycobacterium tuberculosis CysM by ITC analysis
SH-SY5Y = test: Cytotoxicity in human SH-SY5Y cells assessed as reduction in cell viability at 10 uM incubated for 72 hrs by Cell-titer-Glo assay; type: cell-based
HepG2 = test: Cytotoxicity in human HepG2 cells assessed as reduction in cell viability at 10 uM incubated for 72 hrs by Cell-titer-Glo assay; type: cell-based; details: hepg2, 72 h
J774.A1 = test: Cytotoxicity in mouse J774.A1 cells assessed as reduction in cell viability at 10 uM incubated for 72 hrs by Cell-titer-Glo assay; type: cell-based; details: j774.a1, 72 h
THP-1 = test: Cytotoxicity in human THP-1 cells assessed as reduction in cell viability at 10 uM incubated for 72 hrs by Cell-titer-Glo assay; type: cell-based; details: thp-1, 72 h
[7] = tested on: Mycobacterium tuberculosis; test: Bactericidal activity against Mycobacterium tuberculosis H37Rv grown under nutrient starvation condition assessed as reduction in nonreplicating cells count incubated for 7 days at 10 ug/ml in presence of 0.2 mM cysteine; type: functional, organism-based; details: dose 10.0 µg/ml, time 7.0 day
Summary of the method: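 Nutrient-starved, nonreplicating H37Rv culture exposed to compound at 10 µg/ml alongside added L-cysteine (series 0.0, 0.05, 0.2, 0.5 mM) and an untreated control. Viable bacteria counted by most probable number (MPN) assay. Run in triplicate.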

[8] = Stability in presence of cysteine assessed as compound degradation incubated for 24 hrs by mass-spectrometry; type: physicochemical
[9] = Stability in presence of cysteine assessed as compound degradation incubated for 24 hrs by HPLC analysis; type: physicochemical
[10] = Stability in presence of cysteine assessed as compound degradation incubated for 24 hrs by spectroscopy analysis; type: physicochemical
[11] = Binding affinity to Mycobacterium tuberculosis CysK1 by PLP fluorescence-based screening assay
[12] = tested on: Mycobacterium tuberculosis; test: Selectivity index, ratio of Kd for binding affinity to Mycobacterium tuberculosis CysK1 to Kd for binding affinity to Mycobacterium tuberculosis CysM expressed in Escherichia coli strain BL21 (DE3)
[13] = Binding affinity to Mycobacterium tuberculosis CysK2 by PLP fluorescence-based screening assay
[14] = tested on: Mycobacterium tuberculosis; test: Selectivity index, ratio of Kd for binding affinity to Mycobacterium tuberculosis CysK2 to Kd for binding affinity to Mycobacterium tuberculosis CysM expressed in Escherichia coli strain BL21 (DE3)
[15] = target: T1, Cystathionine beta-synthase (Homo sapiens, UniProt P35520); test: (§2) Binding affinity to human CBS by PLP fluorescence-based screening assay
T1 sequence (P35520 whole entry): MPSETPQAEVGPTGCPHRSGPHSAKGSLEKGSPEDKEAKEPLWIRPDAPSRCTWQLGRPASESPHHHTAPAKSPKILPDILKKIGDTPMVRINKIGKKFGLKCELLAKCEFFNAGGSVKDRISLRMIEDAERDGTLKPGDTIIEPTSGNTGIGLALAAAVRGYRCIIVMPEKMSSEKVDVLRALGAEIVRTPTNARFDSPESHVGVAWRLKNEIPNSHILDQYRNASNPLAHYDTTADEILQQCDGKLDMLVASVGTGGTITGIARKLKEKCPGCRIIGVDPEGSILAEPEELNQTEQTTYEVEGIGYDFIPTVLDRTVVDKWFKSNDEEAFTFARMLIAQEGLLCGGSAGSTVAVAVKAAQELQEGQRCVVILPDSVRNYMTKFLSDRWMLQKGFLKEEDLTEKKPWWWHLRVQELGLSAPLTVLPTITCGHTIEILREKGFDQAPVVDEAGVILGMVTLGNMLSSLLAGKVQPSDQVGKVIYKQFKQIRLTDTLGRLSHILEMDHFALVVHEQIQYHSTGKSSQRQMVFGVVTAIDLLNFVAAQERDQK

[16] = Selectivity index, ratio of Kd for binding affinity to human CBS to Kd for binding affinity to Mycobacterium tuberculosis CysM expressed in Escherichia coli strain BL21 (DE3)
[17] = target: T2, Cystathionine beta-synthase (Homo sapiens) (UniProt P35520); test: as §2
T2 sequence (whole entry): T1 sequence (P35520 whole entry)

O=C(O)c1cccc(NS(=O)(=O)c2ccc(Cl)c(Cl)c2)c1
Kd [1]: Not Active | K [2]: > 20 min⁻¹

CO[C@H]1/C=C/O[C@@]2(C)Oc3c(C)c(O)c4c(O)c(c(/C=N/N5CCN(C)CC5)c(O)c4c3C2=O)NC(=O)/C(C)=C\C=C\[C@H](C)[C@H](O)[C@@H](C)[C@@H](O)[C@@H](C)[C@H](OC(C)=O)[C@@H]1C [RIFAMPIN]
MIC [3]: 0.5 µM

O=C(Nc1ccc([N+](=O)[O-])cc1)Nc1cccc(C(=O)O)c1
Kd ([1]; read-out: Kd): 10.5 µM | K [2]: 2.22 min⁻¹ | Activity [4]: 5.7% | MIC [3]: 20.7 µM | Activity [5]: inactive

O=C(Nc1ccc(Cl)c(Cl)c1)Nc1ccc(O)c(C(=O)O)c1
Kd [1]: Not Active | K [2]: > 20 min⁻¹

COc1ccc(NC(=O)Nc2cccc(C(=O)O)c2)cc1
Kd ([1]; read-out: Kd): 11.3 µM | K [2]: 3.84 min⁻¹ | Activity [4]: 9.9% | MIC [3]: 21.8 µM | Activity [5]: inactive

O=C(Nc1cccc(-c2ccccc2)c1)Nc1ccc(O)c(C(=O)O)c1
Kd [6]: 2.2 µM | K [2]: 0.23 min⁻¹ | Activity [4]: 0.6% | Activity (SH-SY5Y): Non-Toxic | Activity (HepG2): Non-Toxic | Activity (J774.A1): Non-Toxic | Activity (THP-1): Non-Toxic

O=C(Nc1cccc(C(=O)O)c1)Nc1ccc(Cl)c(Cl)c1
Kd [6]: 0.32 µM | K [2]: 0.1 min⁻¹ | Activity [4]: 0.3% | MIC [3]: 9.6 µM | log(activity) [5]: 3 | Activity [7]: inactive | Stabilty [8]: Unstable | Stabilty [9]: Unstable | Stabilty [10]: Unstable | Activity (SH-SY5Y): Non-Toxic | Activity (HepG2): Non-Toxic | Activity (J774.A1): Non-Toxic | Activity (THP-1): Non-Toxic | Kd [11]: 241 µM | Ratio [12]: > 80 | Kd [13]: 30.1 µM | Ratio [14]: 15 | Kd [15]: 94 µM | Ratio [16]: 300

O=C(Nc1ccc(Br)cc1)Nc1cccc(C(=O)O)c1
Kd [6]: 1.4 µM | K [2]: 0.48 min⁻¹ | Activity [4]: 1.2% | MIC [3]: 18.6 µM | Activity [5]: inactive | Activity (SH-SY5Y): Non-Toxic | Activity (HepG2): Non-Toxic | Activity (J774.A1): Non-Toxic | Activity (THP-1): Non-Toxic

O=C(Nc1ccc(C(=O)O)c(O)c1)Nc1ccc(Cl)c(Cl)c1
Kd [1]: Not Active | K [2]: > 20 min⁻¹

O=C(Nc1ccc(Cl)cc1)Nc1cccc(C(=O)O)c1
Kd [6]: 3.4 µM | K [2]: 0.24 min⁻¹ | Activity [4]: 0.6% | MIC [3]: 21.5 µM | Activity [5]: inactive | Activity (SH-SY5Y): Non-Toxic | Activity (HepG2): Non-Toxic | Activity (J774.A1): Non-Toxic | Activity (THP-1): Non-Toxic

O=C(Nc1cccc(C(=O)O)c1)Nc1cccc(-c2ccccc2)c1
Kd ([1]; read-out: Kd): 1.7 µM | K [2]: 0.24 min⁻¹ | Activity [4]: 0.6% | MIC [3]: 18.8 µM | Activity (SH-SY5Y): Non-Toxic | Activity (HepG2): Non-Toxic | Activity (J774.A1): Non-Toxic | Activity (THP-1): Non-Toxic | Kd [11]: 96.8 µM | Ratio [12]: > 80 | Kd [13]: 22.6 µM | Ratio [14]: 15 | Activity [17]: inactive

CC(=O)c1ccc(NC(=O)Nc2cccc(C(=O)O)c2)cc1
Kd ([1]; read-out: Kd): 111 µM | K [2]: > 20 min⁻¹

NNC(=O)c1ccncc1 [ISONIAZID]
MIC [3]: 0.4 µM | log(activity) [5]: 1

O=C(Nc1cccc(-c2ccccc2)c1)Nc1ccc(C(=O)O)c(O)c1
Kd ([1]; read-out: Kd): 4.5 µM | K [2]: 0.48 min⁻¹ | Activity [4]: 1.2% | MIC [3]: 2.2 µM | log(activity) [5]: 3 | Activity [7]: inactive

Cc1ccc(C(=O)Nc2cccc(C(=O)O)c2)cc1
Kd [1]: Not Active | K [2]: > 20 min⁻¹

O=C(Nc1ccccc1)Nc1cccc(C(=O)O)c1
Kd ([1]; read-out: Kd): 12.9 µM | K [2]: 1.02 min⁻¹ | Activity [4]: 2.6%

O=C(Nc1ccc(-c2cccc(Cl)c2Cl)cc1)Nc1cccc(C(=O)O)c1
Activity (SH-SY5Y): Non-Toxic | Activity (HepG2): Non-Toxic | Activity (J774.A1): Non-Toxic | Activity (THP-1): Non-Toxic

O=C(Nc1cccc(-c2nnn[nH]2)c1)Nc1ccc(Cl)c(Cl)c1
Kd [1]: Not Active | K [2]: > 20 min⁻¹

Cc1ccc(NC(=O)Nc2cccc(C(=O)O)c2)cc1
Kd ([1]; read-out: Kd): 8 µM | K [2]: 1.92 min⁻¹ | Activity [4]: 4.9% | MIC [3]: 23.1 µM

O=C(Nc1ccc(Cl)c(Cl)c1)Nc1ccc(C(=O)O)cc1O
Kd [1]: Not Active | K [2]: > 20 min⁻¹

O=C(O)c1cccc(NC(=S)Nc2ccc(Cl)cc2)c1
Kd ([1]; read-out: Kd): > 300 µM | K [2]: > 20 min⁻¹

O=C(NCc1ccc(Cl)c(Cl)c1)Nc1cccc(C(=O)O)c1
Kd ([1]; read-out: Kd): > 300 µM | K [2]: > 20 min⁻¹
